Assay type in all cases: tissue-based
Test [1] has as its target T1, Prostaglandin G/H synthase 2 (Homo sapiens) (UniProt P35354).
T1 sequence (whole entry): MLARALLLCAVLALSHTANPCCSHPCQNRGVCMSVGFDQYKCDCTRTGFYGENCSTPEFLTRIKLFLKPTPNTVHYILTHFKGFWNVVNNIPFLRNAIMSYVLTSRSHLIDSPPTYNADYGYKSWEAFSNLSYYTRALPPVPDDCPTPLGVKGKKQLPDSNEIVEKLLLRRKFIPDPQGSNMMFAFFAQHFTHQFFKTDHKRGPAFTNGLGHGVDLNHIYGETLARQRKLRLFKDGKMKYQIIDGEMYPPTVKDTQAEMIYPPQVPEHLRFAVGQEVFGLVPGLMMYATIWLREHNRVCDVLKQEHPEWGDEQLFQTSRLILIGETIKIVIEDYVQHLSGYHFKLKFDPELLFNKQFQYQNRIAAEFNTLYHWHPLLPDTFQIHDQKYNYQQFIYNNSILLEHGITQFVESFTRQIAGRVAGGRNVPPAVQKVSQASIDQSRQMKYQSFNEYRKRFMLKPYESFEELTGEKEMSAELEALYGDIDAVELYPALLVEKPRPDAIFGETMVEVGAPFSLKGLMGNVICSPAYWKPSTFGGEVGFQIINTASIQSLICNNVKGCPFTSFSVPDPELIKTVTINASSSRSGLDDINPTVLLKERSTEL
The experiment in a line: Percentage inhibition of Prostaglandin G/H synthase 2 activity in human whole blood (HWB) at 10 uM. An outline of the steps:
(§1)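 COX-2: human whole blood stimulated with lipopolysaccharide 026:B6, 37 °C, 24 h, with aspirin (20 µg/mL) to block COX-1. PGE2 by enzyme immunoassay after centrifugation. Run in duplicate or repeated.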

Test [2] addresses Prostaglandin G/H synthase 1 (Homo sapiens, UniProt P23219). The experiment in a line: Percentage of inhibition of Prostaglandin G/H synthase 1 activity in human whole blood (HWB) at 10 uM. In a few lines: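 COX-1: human blood left to clot spontaneously 5 h at 37 °C, then A23187 (5 μM) 30 min further. Stopped at 0 °C with EGTA/MeOH; supernatant TXB2 by enzyme immunoassay. Run in duplicate or repeated.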

The target in test [3] is T1, Prostaglandin G/H synthase 2 (Homo sapiens). Briefly: Percentage of inhibition of Prostaglandin G/H synthase 2 activity in human whole blood (HWB) at 1 uM. In a few lines:
as §1

As usually defined, the inhibition is the share of the control response that was lost under treatment. Lower therefore signals a response near the control.

Molecules are shown by their SMILES.

Chain of Prostaglandin G/H synthase 1 (P23219 whole entry): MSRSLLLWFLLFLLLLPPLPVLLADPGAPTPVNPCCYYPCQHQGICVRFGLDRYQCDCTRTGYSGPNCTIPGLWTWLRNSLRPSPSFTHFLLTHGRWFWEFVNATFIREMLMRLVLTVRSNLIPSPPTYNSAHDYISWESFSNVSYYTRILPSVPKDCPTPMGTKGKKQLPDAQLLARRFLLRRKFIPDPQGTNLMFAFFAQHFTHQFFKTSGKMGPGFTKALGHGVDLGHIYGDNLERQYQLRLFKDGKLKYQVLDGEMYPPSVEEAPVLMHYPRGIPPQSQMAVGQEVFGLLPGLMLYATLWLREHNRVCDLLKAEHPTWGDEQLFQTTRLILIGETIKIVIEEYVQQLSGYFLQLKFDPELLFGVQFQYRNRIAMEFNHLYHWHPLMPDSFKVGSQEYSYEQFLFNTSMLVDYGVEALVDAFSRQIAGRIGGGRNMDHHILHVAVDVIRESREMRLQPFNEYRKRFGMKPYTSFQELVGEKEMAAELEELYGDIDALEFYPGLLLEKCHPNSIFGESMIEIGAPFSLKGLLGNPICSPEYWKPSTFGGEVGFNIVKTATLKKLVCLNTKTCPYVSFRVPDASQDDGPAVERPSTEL

On to `CCCc1ccnc2c(-c3ccc(F)cc3)c(-c3ccc(S(C)(=O)=O)cc3)nn12`, for which the inhibition in test [1] came to 56.1%; in test [2] it was 37.3%; in test [3], 32.2%.

For `CS(=O)(=O)c1ccc(-c2nc3cnccc3n2-c2ccc(F)cc2)cc1`, the inhibition in test [1] was 21.3%; in test [2], 34.3%.

For the molecule `CCCCc1nc(C)nc2c(-c3ccc(F)cc3)c(-c3ccc(S(C)(=O)=O)cc3)nn12`, the inhibition in test [1] worked out at 54.6%; in test [2] it was 7.7%.

For `Cc1cnc2c(-c3ccc(F)c(F)c3)c(-c3ccc(S(N)(=O)=O)cc3)nn2c1C`, the values for the inhibition in test [1], in test [2] and in test [3] were 100%, 68.2% and 97.2%, respectively.

In the case of `Cc1nnc2c(-c3ccc(F)cc3)c(-c3ccc(S(C)(=O)=O)cc3)nn2c1C`, the inhibition is 100% in test [1], 1.2% in test [2] and 40.5% in test [3].

With `CCc1c(C)cnc2c(-c3ccc(F)cc3)c(-c3ccc(S(C)(=O)=O)cc3)nn12`, the inhibition stood at 100% in test [1], 82.8% in test [2] and 62.3% in test [3].

Regarding `CS(=O)(=O)c1ccc(-c2nc3cnccn3c2-c2ccc(F)cc2)cc1`, the inhibition in test [1] is 42.5%; in test [2] it was 6%.

As to `Cc1cnc2c(-c3ccc(F)cc3)c(-c3ccc(S(N)(=O)=O)cc3)nn2c1C`, the inhibition in test [1] is 99.1%; in test [2], 22%; in test [3] it was 22.5%.

Regarding `CCOC(=O)c1cc(C)n2nc(-c3ccc(S(C)(=O)=O)cc3)c(-c3ccc(F)cc3)c2n1`, the figures for the inhibition in test [1] and in test [2] were 41% and 8%, respectively.

For the molecule `CS(=O)(=O)c1ccc(-c2nc3cccnn3c2-c2ccc(F)cc2)cc1`, the inhibition in test [1] came out at 61.2%; in test [2], 47%.

As to `Cc1nc(C)n2nc(-c3ccc(S(C)(=O)=O)cc3)c(-c3ccc(F)cc3)c2n1`, the inhibition in test [1] came out at 90.3%; in test [2] it was 4.75%; in test [3], 18.1%.

Turning to `CS(=O)(=O)c1ccc(-c2nn3c(C(F)(F)F)ccnc3c2-c2ccc(F)cc2)cc1`, the inhibition in test [1] came out at 90.6%; in test [2], 0%; in test [3] it was 3.5%.

With `Cc1cc(C(=O)O)nc2c(-c3ccc(F)cc3)c(-c3ccc(S(C)(=O)=O)cc3)nn12`, the results for the inhibition in test [1] and in test [2] were 24.6% and 33.5%, respectively.

With `Cc1nc2c(-c3ccc(F)cc3)c(-c3ccc(S(C)(=O)=O)cc3)nn2c(Cl)c1C`, the inhibition in test [1] stood at 45.8%; in test [2], 1.2%.

In the case of `Cc1cc(C(F)(F)F)nc2c(-c3ccc(F)cc3)c(-c3ccc(S(C)(=O)=O)cc3)nn12`, the results for the inhibition in test [1] and in test [2] were 57.2% and 2.5%, respectively.

Consider `Cc1cc2c(nc(-c3ccc(S(C)(=O)=O)cc3)n2-c2ccc(F)cc2)c(C)n1`, for which the inhibition in test [1] was determined as 4.3%; in test [2] it was 0%.

For the molecule `CCCCc1nccn2c(-c3ccc(F)cc3)c(-c3ccc(S(C)(=O)=O)cc3)nc12`, the figures for the inhibition in test [1] and in test [2] were 0% and 9.8%, respectively.

Regarding `Cc1ccn2c(-c3ccc(F)cc3)c(-c3ccc(S(C)(=O)=O)cc3)nc2n1`, the inhibition is 50.7% in test [1] and 13.5% in test [2].

For `Cc1cc(O)n2nc(-c3ccc(S(C)(=O)=O)cc3)c(-c3ccc(F)cc3)c2n1`, the inhibition in test [1] is 21.9%; in test [2], 8.1%.

Regarding `Cc1c(C(=O)O)cnc2c(-c3ccc(F)cc3)c(-c3ccc(S(C)(=O)=O)cc3)nn12`, the inhibition in test [1] amounted to 56.3%; in test [2], 8.3%.

As for `COc1cc(C)nc2c(-c3ccc(F)cc3)c(-c3ccc(S(C)(=O)=O)cc3)nn12`, the inhibition in test [1] and in test [2] was 0% in each case.

For the molecule `Cc1cnc2c(-c3ccc(F)cc3)c(-c3ccc(S(C)(=O)=O)cc3)nn2c1-c1ccccc1`, the figures for the inhibition in test [1] and in test [2] were 12.3% and 0%, respectively.

On to `Cc1cc(Cl)n2nc(-c3ccc(S(C)(=O)=O)cc3)c(-c3ccc(F)cc3)c2n1`, for which the inhibition in test [1] came to 14.3%; in test [2] it was 32.5%.

The values above are taken from ChEMBL document CHEMBL1134336, “Synthesis and SAR of a new series of COX-2-selective inhibitors: pyrazolo[1,5-a]pyrimidines” (J Med Chem, 2001).
